Test [1] relates to Rattus norvegicus. In words: Percent change of heart rate in conscious DOCA Hypertensive rat at 1 hour after administration of dose of 10 mL (mg/kg po). The format is functional. The procedure, abridged: (§1)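 Male DOCA (metacorticoid) hypertensive rats, conscious, with an aortic catheter implanted under halothane anaesthesia at least 48 h beforehand. Fasted 18 h, then dosed orally; saline vehicle 10 mL. Blood pressure recorded via pressure transducer with minimal restraint; a tachograph triggered by the pulse gave heart rate. Percent change from pre-dose control read at 1, 2, 3, 5 and 22 h.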

The test system of test [2] is Rattus norvegicus. Briefly: Percent change of mean arterial blood pressure in conscious DOCA Hypertensive rat at 3 hour, after administration of dose 10 mL (mg/kg po). In kind it is functional. The procedure, abridged: as §1
In test [3] the test system is Rattus norvegicus. In words: Percent change of mean arterial blood pressure in conscious DOCA Hypertensive rat at 2 hour, after administration of dose 10 mL (mg/kg po). The format is functional. Put shortly: as §1
The test system of test [4] is Rattus norvegicus. Briefly: Percent change of mean arterial blood pressure in conscious DOCA Hypertensive rat at 1 hour, after administration of dose 10 mL (mg/kg po). The format is functional. The procedure, abridged:
as §1

Test [5] has as its system Rattus norvegicus. In words: Percent change of heart rate in conscious DOCA Hypertensive rat at 5 hour after administration of dose of 10 mL (mg/kg po). The format is functional. Put shortly: as §1
Test [6] has as its system Rattus norvegicus. In words: Percent change of mean arterial blood pressure in conscious DOCA Hypertensive rat at 22 hour, after administration of dose 10 mL (mg/kg po). The format is functional. Put shortly: as §1
Test [7] concerns Rattus norvegicus. In words: Percent change of mean arterial blood pressure in conscious DOCA Hypertensive rat at 5 hour, after administration of dose 10 mL (mg/kg po). The format is functional. The procedure, abridged:
as §1

Test [8] relates to Rattus norvegicus. In words: Percent change of heart rate in conscious DOCA Hypertensive rat at 22 hour after administration of dose of 10 mL (mg/kg po). The format is functional. Put shortly: as §1
Test [9] concerns Rattus norvegicus. In words: Percent change of heart rate in conscious DOCA Hypertensive rat at 2 hour after administration of dose of 10 mL (mg/kg po). In kind it is functional. The procedure, abridged:
as §1

The subject of test [10] is Rattus norvegicus. In words: Percent change of heart rate in conscious DOCA Hypertensive rat at 3 hour after administration of dose of 10 mL (mg/kg po). In kind it is functional. Put shortly:
as §1

Test [11] deals with Rattus norvegicus. Briefly: In vivo threshold intravenous dose required to cause reversal of clonidine on hypogastric nerves in pithed rat. In kind it is functional, Hypogastric nerve. Put shortly:
(§2)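 Pithed rats given clonidine 30 μg/kg iv, which acts presynaptically (hypogastric nerve response) and postsynaptically (pressor response). Test agents were then injected iv to find the threshold dose reversing each clonidine action. Five rats per drug.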

The test system of test [12] is Rattus norvegicus. In words: In vivo threshold intravenous dose required to cause reversal of clonidine on blood pressure in pithed rat. In kind it is functional. The procedure, abridged:
as §2

Test [13] has as its target Adrenergic receptor alpha. Briefly: In vitro presynaptic antagonist activity against Alpha adrenergic receptor in rat vas deferens. The format is functional, tissue-based. Put shortly:
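Rat vas deferens under 0.1 Hz stimulation; cumulative clonidine concentration-response curves run with increasing concentrations of test agent to gauge presynaptic α-antagonism; pA2 reported. Mean of three experiments ± SEM.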

Test [14] has as its target Adrenergic receptor alpha. In words: In vitro postsynaptic antagonist activity against Alpha adrenergic receptor in rat anococcygeus muscle. In kind it is functional, tissue-based. The procedure, abridged:
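Rat anococcygeus muscle; cumulative noradrenaline concentration-response curves obtained as control and again with increasing concentrations of test agent present; postsynaptic α-antagonism expressed as pA2. Mean of three experiments ± SEM.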

Where only a bound is given, the exact number is not on record here.

As usually defined, the pA2 is a measure of antagonist potency on a negative log scale.

With `Nc1nnc2c3ccccc3cnn12`, the Change in the test with Rattus norvegicus [1] is 8%; in the test on Rattus norvegicus [2], -20%; with Rattus norvegicus [3] it was -19%; in the test with Rattus norvegicus [4] it was -14%; in the test with Rattus norvegicus [5], 2%; with Rattus norvegicus [6], -3%. In addition, the Change in the test with Rattus norvegicus [7] is reported as -23%; in the test with Rattus norvegicus [8], 7%; in the test on Rattus norvegicus [9], 7%; in the test with Rattus norvegicus [10], 6%.
As to `CCCC/N=C(\N)Nc1nncc2ccccc12`, the Dose in the test on Rattus norvegicus [11] and in the test on Rattus norvegicus [12] was 1 mg/kg throughout. Further, the Change in the test with Rattus norvegicus [1] is reported as 14%; in the test with Rattus norvegicus [2] it was -12%; in the test on Rattus norvegicus [3], -10%; with Rattus norvegicus [4], -10%; in the test on Rattus norvegicus [5], 18%; in the test with Rattus norvegicus [6] it was 8%. The Change in the test on Rattus norvegicus [7] was -9%; with Rattus norvegicus [8] it was 11%; with Rattus norvegicus [9], 19%; with Rattus norvegicus [10], 21%. For the same compound, the values for the pA2 in [13] and in test [14] were 6.6 and 5.2, respectively.
Take `CNc1nnc2c3ccccc3cnn12`: the Change in the test on Rattus norvegicus [1] is -23%; with Rattus norvegicus [2], -12%; in the test with Rattus norvegicus [3], -13%; in the test on Rattus norvegicus [4], -12%; in the test with Rattus norvegicus [5], -25%; in the test on Rattus norvegicus [6] it was 4%. For the same compound, the Change in the test on Rattus norvegicus [7] is on record as -5%; in the test on Rattus norvegicus [8], -10%; in the test with Rattus norvegicus [9], -25%; in the test with Rattus norvegicus [10], -25%.
`CCCC/N=C(/N)Nc1nc2ccccc2nc1C`: the Dose in the test on Rattus norvegicus [11] and with Rattus norvegicus [12] was more than 1 mg/kg in each case. Moreover, the Change with Rattus norvegicus [1] is 3%; in the test on Rattus norvegicus [2], 0%; with Rattus norvegicus [3] it was -5%; with Rattus norvegicus [4], -3%; with Rattus norvegicus [5] it was -4%; in the test on Rattus norvegicus [6] it was 20%. The Change with Rattus norvegicus [7] is listed as 5%; in the test on Rattus norvegicus [8], 2%; with Rattus norvegicus [9] it was -2%; in the test on Rattus norvegicus [10] it was -5%. Moreover, the pA2 in test [13] is listed as 6.3; in [14], less than 5.5.
`N=C(N)Nc1nncc2ccccc12`: the figures for the Dose in the test with Rattus norvegicus [11] and in the test with Rattus norvegicus [12] were 3 mg/kg and 1 mg/kg, respectively. In addition, the Change in the test on Rattus norvegicus [1] was 2%; in the test with Rattus norvegicus [2], -24%; in the test on Rattus norvegicus [3] it was -20%; in the test with Rattus norvegicus [4], -22%; with Rattus norvegicus [5], 1%; in the test on Rattus norvegicus [6] it was 4%. Besides, the Change in the test with Rattus norvegicus [7] is -20%; in the test on Rattus norvegicus [8] it was 3%; in the test on Rattus norvegicus [9] it was -14%; in the test with Rattus norvegicus [10], 7%. Further, the pA2 is on record as 5.7 in [13] and 4.9 in [14].
Turning to `c1ccc2c(NC3=NCCN3)nncc2c1`, the Dose turned out to be 3 mg/kg in the test with Rattus norvegicus [11] and 0.3 mg/kg in the test with Rattus norvegicus [12]. Further, the pA2 in test [13] is listed as 6; in test [14], 4.8.
Regarding `NNc1nncc2ccccc12` [HYDRALAZINE], the Change in the test with Rattus norvegicus [1] is -5%; in the test with Rattus norvegicus [2] it was -44%; in the test on Rattus norvegicus [3] it was -45%; in the test with Rattus norvegicus [4], -47%; in the test with Rattus norvegicus [5], 11%; in the test with Rattus norvegicus [6] it was -15%. Further, the Change in the test on Rattus norvegicus [7] is given as -39%; with Rattus norvegicus [8] it was 8%; in the test with Rattus norvegicus [9], -1%; with Rattus norvegicus [10], 2%.
For the compound `Cc1ccc(N(CC2=NCCN2)c2cccc(O)c2)cc1` [PHENTOLAMINE], the Dose in the test on Rattus norvegicus [11] and with Rattus norvegicus [12] was 0.03 mg/kg in each case. Moreover, the Change in the test with Rattus norvegicus [1] was 21%; with Rattus norvegicus [2], -33%; with Rattus norvegicus [3], -34%; in the test with Rattus norvegicus [4], -41%; in the test on Rattus norvegicus [5], 11%; in the test on Rattus norvegicus [6], 6%. Besides, the Change is -22% in the test with Rattus norvegicus [7], 7% in the test with Rattus norvegicus [8], 22% in the test on Rattus norvegicus [9] and 18% in the test on Rattus norvegicus [10].

Source of the values: ChEMBL document CHEMBL1122092, “Synthesis of some potential antihypertensive phthalazinyl- and quinoxalinylguanidines” (J Med Chem, 1982).
